Results on one compound are retold here after ChEMBL document CHEMBL2086264.

One may read the MIC90 as the lowest concentration that inhibits either 90% of growth or 90% of the strains tested, depending on the study.

Calls of active or inactive are those of the source. The calls are words filed in the database; no cut-off is given here.

Experiment [1] relates to Bacillus subtilis. Put plainly: Antibacterial activity against Bacillus subtilis ATCC 23857 after overnight incubation by microbroth dilution assay. The class given is functional. Put shortly:
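CLSI M7A7 microbroth dilution in Mueller-Hinton broth; S. pneumoniae broth given 5% lysed horse blood. DMSO stocks of 10 mg/mL; twofold dilutions to final 200–0.0125 µg/mL. Mid-log inoculum (OD600 0.5) diluted to final OD600 0.0005 (~10^5 CFU/mL). Overnight at 37°C; MIC is the lowest concentration inhibiting 90% of visible growth.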
For orientation: Dilution methods test growth across graded concentrations, often in twofold steps.

In experiment [2] the test system is Staphylococcus aureus. The experiment in a line: Growth inhibition of Staphylococcus aureus RN4220 harboring gpsA mutant at 6.25 to 100 uM measured immediately by spectrophotometry. In kind it is functional, organism-based.
Experiment [3] has as its system Staphylococcus aureus. Put plainly: Inhibition of protein synthesis in Staphylococcus aureus RN4220 harboring gpsA mutant assessed as inhibition of [3H]amino acid incorporation into protein at 50 uM incubated for 15 mins before [3H]amino acid addition measured after 30 mins by scintillation counting. The class given is functional, organism-based. The procedure, abridged: (§1)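 RN4220 at OD600 0.5 in 10 mL aliquots, 15 min with compound. Then 30 min with 10 µCi label: 3H amino acid mix (protein), [3H]thymidine (DNA) or [3H]uracil (stable RNA). Cells collected on 0.45 µm filters, counted, OD600-normalized and expressed relative to untreated cells. Duplicates, mean with standard error.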

In experiment [4] the test system is Staphylococcus aureus. The experiment in a line: Inhibition of DNA synthesis in Staphylococcus aureus RN4220 harboring gpsA mutant assessed as inhibition of [3H]thymidine incorporation into DNA at 50 uM incubated for 15 mins before [3H]thymidine addition measured after 30 mins by scintillation counting. The class given is functional, organism-based. Put shortly: as §1
For orientation: Incorporation of labelled thymidine or its analogues reports DNA synthesis.

Experiment [5] deals with Staphylococcus aureus subsp. aureus RN4220. Put plainly: Inhibition of PlsY-mediated lipid synthesis in Staphylococcus aureus RN4220 harboring gpsA mutant assessed as inhibition of [14C]acetate incorporation into fatty acid incubated for 15 mins prior to [14C]acetate addition measured after 30 mins by scintillation counting. The procedure, abridged: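 Mid-log S. aureus RN4220 (OD600 0.5) split into 10 mL aliquots. Compound or DMSO added for 15 min, then 10 µCi [14C]acetate for 30 min. Cells PBS-washed, lipids extracted by Bligh–Dyer, scintillation counted and normalized to OD600. Duplicates, mean with standard error.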

The test system is the same in experiment [6]. The experiment in a line: Inhibition of PlsY-mediated lipid synthesis in Staphylococcus aureus RN4220 harboring gpsA mutant assessed as increase in [14C]-labeled free fatty acid level.
Experiment [7] shares this test system. Put plainly: Inhibition of PlsY in Staphylococcus aureus RN4220 harboring gpsA mutant assessed as Fab4-mediated fatty acid chain elongation measured as 15C fatty acid level at 25 uM after 2.5 hrs by mass spectrophotometry. Set-up: scale not given: the % may be the effect or the level left. The procedure, abridged:
(§2)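 RN4220 grown in Luria-Bertani broth at 37°C with 225 rpm shaking to OD600 0.5. 50 mL cultures treated for 2.5 h alongside a DMSO control. Lipids extracted by Bligh–Dyer and fatty acids analyzed by gas chromatography. Weight percent, mean of duplicates; not detected means <1%.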

Experiment [8] shares this test system. The experiment in a line: Inhibition of PlsY in Staphylococcus aureus RN4220 harboring gpsA mutant assessed as Fab4-mediated fatty acid chain elongation measured as 18C fatty acid level at 25 uM after 2.5 hrs by mass spectrophotometry. Set-up: scale not given: the % may be the effect or the level left. The procedure, abridged:
as §2

For experiment [9] the test system is unchanged. The experiment in a line: Inhibition of PlsY in Staphylococcus aureus RN4220 harboring gpsA mutant assessed as Fab4-mediated fatty acid chain elongation measured as 16C fatty acid level at 50 uM after 2.5 hrs by mass spectrophotometry. Set-up: scale not given: the % may be the effect or the level left. Put shortly:
as §2

The test system is the same in experiment [10]. The experiment in a line: Inhibition of PlsY in Staphylococcus aureus RN4220 harboring gpsA mutant assessed as Fab4-mediated fatty acid chain elongation measured as 19C fatty acid level at 50 uM after 2.5 hrs by mass spectrophotometry. Further details: scale not given: the % may be the effect or the level left. Put shortly: as §2
For experiment [11] the test system is unchanged. Put plainly: Inhibition of PlsY in Staphylococcus aureus RN4220 harboring gpsA mutant assessed as Fab4-mediated fatty acid chain elongation measured as 20C fatty acid level at 50 uM after 2.5 hrs by mass spectrophotometry. Further details: scale not given: the % may be the effect or the level left. Put shortly: as §2
For experiment [12] the test system is unchanged. Put plainly: Inhibition of PlsY in Staphylococcus aureus RN4220 harboring gpsA mutant assessed as Fab4-mediated fatty acid chain elongation measured as 21C fatty acid level at 50 uM after 2.5 hrs by mass spectrophotometry. Further details: scale not given: the % may be the effect or the level left. Put shortly:
as §2

For experiment [13] the test system is unchanged. The experiment in a line: Inhibition of PlsY in Staphylococcus aureus RN4220 harboring gpsA mutant assessed as 34C phophotidylglycerol formation at 25 uM after 2.5 hrs by mass spectrophotometry. Put shortly: (§3)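 RN4220 grown in Luria-Bertani broth at 37°C to OD600 0.5. 50 mL aliquots treated for 2.5 h alongside a DMSO control. Cells PBS-washed, lipids extracted by Bligh–Dyer. Phosphatidylglycerol molecular species distribution determined by mass spectrometry.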

Experiment [14] has the same test system. Put plainly: Inhibition of PlsY in Staphylococcus aureus RN4220 harboring gpsA mutant assessed as 35C phophotidylglycerol formation at 50 uM after 2.5 hrs by mass spectrophotometry. The procedure, abridged: as §3
The test system is the same in experiment [15]. Put plainly: Inhibition of PlsY in Staphylococcus aureus RN4220 harboring gpsA mutant assessed as accumulation of long chain acyl-ACP at 12.5 to 100 uM after 2.5 hrs by Western blot analysis. The procedure, abridged: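 Mid-log RN4220 (OD600 0.5) in 50 mL aliquots treated with compound at 37°C. Cell extracts loaded according to OD600 for similar total protein. Acyl-ACP species separated on 15% polyacrylamide gels containing 2 M urea, then detected by western blot with anti-ACP antibody.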
A general note: A western blot detects proteins with antibodies after separation by electrophoresis.

In experiment [1], `O=C(CCCCCCCc1ccccc1)NS(=O)(=O)Oc1ccccc1` came in with an MIC90 of over 200 µg/mL. The “growth inhibition (GI)” value in [2] is “inactive”. Besides, the inhibition entry in [3] and in experiment [4] was “inactive” each time. In [5], the inhibition entry is “Dose-dependent effect”. Moreover, the inhibition result in experiment [6], in experiment [13], in [14] and in experiment [15] was “Active” throughout. Moreover, the Activity in experiment [7] amounted to 37%; in experiment [8] it was 9%; in [9], 6%; in [10], 14%; in experiment [11], 13%; in experiment [12] it was 14%.
